Measured values reported in ChEMBL document CHEMBL3632581, “Dimers of Melampomagnolide B Exhibit Potent Anticancer Activity against Hematological and Solid Tumor Cells” (J Med Chem, 2015).

Columns and labels:
DU-145 = assay: Cytotoxicity against human DU145 cells after 48 hrs by SRB assay; format: functional; conditions: DU-145, 48 h
Outline: (§1)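 NCI-60 five-dose screen at 10−8 to 10−4 M. Cells were plated at 5,000–40,000/well in RPMI 1640 with 5% FBS and 2 mM L-glutamine, then preincubated 24 h, and time-zero plates were TCA-fixed. Compound was added from DMSO stocks and exposed 48 h at 37 °C. Cells were TCA-fixed, SRB-stained, and read at 515 nm. LC50 is the concentration halving the cell population through cell death.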

UO-31 = assay: Cytotoxicity against human UO31 cells after 48 hrs by SRB assay; format: functional; conditions: UO-31, 48 h
Outline: (§2)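 NCI-60 screen: cells grown in RPMI 1640 with 5% FBS and 2 mM L-glutamine, plated at 5,000–40,000 cells/well by doubling time, and preincubated 24 h at 37 °C before drug. Drug was diluted from DMSO stock and given at five concentrations, 10−4 to 10−8 M, for 48 h. Cells fixed with cold TCA, SRB stained, OD read at 515 nm against time-zero and vehicle plates. LC50 taken as the concentration that halves cell population through cell death.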

LOX IMVI = assay: Cytotoxicity against human LOXIMVI cells after 48 hrs by SRB assay; format: functional; outline: as §1
786-0 = assay: Cytotoxicity against human 786-0 cells after 48 hrs by SRB assay; format: functional; conditions: 786-0, 48 h; outline: as §1
OVCAR-4 = assay: Cytotoxicity against human OVCAR4 cells after 48 hrs by SRB assay; format: functional; conditions: OVCAR-4, 48 h; outline: as §1
NCI-H522 = assay: Cytotoxicity against human NCI-H522 cells after 48 hrs by SRB assay; format: functional; conditions: NCI-H522, 48 h; outline: as §1
SNB-75 = assay: Cytotoxicity against human SNB75 cells after 48 hrs by SRB assay; format: functional; conditions: SNB-75, 48 h; outline: as §1
U-251 = assay: Cytotoxicity against human U251 cells after 48 hrs by SRB assay; format: functional; conditions: U-251, 48 h; outline: as §2
SK-MEL-5 = assay: Cytotoxicity against human SK-MEL-5 cells after 48 hrs by SRB assay; format: functional; conditions: SK-MEL-5, 48 h; outline: as §1
M14 = assay: Cytotoxicity against human M14 cells after 48 hrs by SRB assay; format: functional; conditions: M14, 48 h; outline: as §1
SK-MEL-2 = assay: Cytotoxicity against human SK-MEL-2 cells after 48 hrs by SRB assay; format: functional; conditions: SK-MEL-2, 48 h; outline: as §1
[1] = Antileukemic activity against human AML04 cells after 24 hrs by annexin V/7-AAD staining-based flow cytometric analysis; format: functional, cell-based
Outline: (§3)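 Primary AML specimens from consenting donors, isolated by Ficoll-Paque gradient and sometimes cryopreserved. Cells were held 1 h in serum-free IMDM with 20% BIT 9500, LDL and β-mercaptoethanol before drug (DMSO stock diluted in PBS, ≤0.5% DMSO final). Exposure was 24 h over 0.5-10 μM. Annexin V/7-AAD double-negative cells, normalized to vehicle, gave the EC50. Run in triplicate.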

K562 = assay: Cytotoxicity against human K562 cells after 48 hrs by SRB assay; format: functional; conditions: K562, 48 h; outline: as §1
SK-OV-3 = assay: Cytotoxicity against human SKOV3 cells after 48 hrs by SRB assay; format: functional; conditions: SK-OV-3, 48 h; outline: as §1
UACC-62 = assay: Cytotoxicity against human UACC62 cells after 48 hrs by SRB assay; format: functional; conditions: UACC-62, 48 h; outline: as §2
HCC 2998 = assay: Cytotoxicity against human HCC2998 cells after 48 hrs by SRB assay; format: functional; conditions: HCC 2998, 48 h; outline: as §1
SW-620 = assay: Cytotoxicity against human SW620 cells after 48 hrs by SRB assay; format: functional; conditions: SW-620, 48 h; outline: as §2
BT-549 = assay: Cytotoxicity against human BT549 cells after 48 hrs by SRB assay; format: functional; conditions: BT-549, 48 h; outline: as §1
T47D = assay: Cytotoxicity against human T47D cells after 48 hrs by SRB assay; format: functional; outline: as §2
[2] = Cytotoxicity against human Hs 578T cells after 48 hrs by SRB assay; format: functional; outline: as §1
[3] = Antileukemic activity against human AML02 cells after 24 hrs by annexin V/7-AAD staining-based flow cytometric analysis; format: functional, cell-based; outline: as §3
[4] = Antileukemic activity against human AML05 cells after 24 hrs by annexin V/7-AAD staining-based flow cytometric analysis; format: functional, cell-based; outline: as §3
PC-3 = assay: Cytotoxicity against human PC3 cells after 48 hrs by SRB assay; format: functional; conditions: PC-3, 48 h; outline: as §1
HCT-15 = assay: Cytotoxicity against human HCT15 cells after 48 hrs by SRB assay; format: functional; conditions: HCT-15, 48 h; outline: as §1
RXF 393 = assay: Cytotoxicity against human RXF393 cells after 48 hrs by SRB assay; format: functional; conditions: RXF 393, 48 h; outline: as §1
OVCAR-8 = assay: Cytotoxicity against human OVCAR8 cells after 48 hrs by SRB assay; format: functional; conditions: OVCAR-8, 48 h; outline: as §1
OVCAR-3 = assay: Cytotoxicity against human OVCAR3 cells after 48 hrs by SRB assay; format: functional; conditions: OVCAR-3, 48 h; outline: as §1
[5] = Cytotoxicity against hematopoietic progenitor cells isolated from human umbilical cord blood by annexin V staining-based flow cytometric analysis; format: cell-based
Outline: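 Cord-blood mononuclear cells from Ficoll-Paque were plated in serum-free medium, with drug from a DMSO stock (≤0.5% DMSO final). Cells were stained for CD34, CD45 and annexin V. The non-apoptotic fraction (annexin V-negative within the CD34+CD45dim compartment) was normalized to vehicle, and EC50 was fitted where possible. Triplicate.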

MDA-MB-468 = assay: Cytotoxicity against human MDA-MB-468 cells after 48 hrs by SRB assay; format: functional; conditions: MDA-MB-468, 48 h; outline: as §1
NCI-H23 = assay: Cytotoxicity against human NCI-H23 cells after 48 hrs by SRB assay; format: functional; conditions: NCI-H23, 48 h; outline: as §1
RPMI-8226 = assay: Cytotoxicity against human RPMI8226 cells after 48 hrs by SRB assay; format: functional; conditions: RPMI-8226, 48 h; outline: as §1
[6] = read-out: LC50 (the source's name)

Compound: C=C1C(=O)O[C@H]2[C@H]1CC/C(COC(=O)NCCCCCNC(=O)OC/C1=C/CC[C@@]3(C)O[C@H]3[C@H]3OC(=O)C(=C)[C@@H]3CC1)=C\CC[C@@]1(C)O[C@@H]21
- GI50 (DU-145): 3.06 µM
- LC50 (concentration killing half the cells) (DU-145): 32.6 µM
- GI50 (UO-31): 8.9 µM
- CC50 (UO-31; [6]): 52.3 µM
- GI50 (LOX IMVI): 0.46 µM
- CC50 (LOX IMVI; [6]): 5.82 µM
- GI50 (786-0): 1.57 µM
- CC50 (786-0; [6]): 6.39 µM
- GI50 (OVCAR-4): 2.72 µM
- CC50 (OVCAR-4; [6]): 41.9 µM
- GI50 (NCI-H522): 0.22 µM
- CC50 (NCI-H522; [6]): 0.88 µM
- GI50 (SNB-75): 2.2 µM
- CC50 (SNB-75; [6]): 33.8 µM
- GI50 (U-251): 3.51 µM
- CC50 (U-251; [6]): 51.5 µM
- GI50 (SK-MEL-5): 3.19 µM
- CC50 (SK-MEL-5; [6]): 37 µM
- GI50 (M14): 1.71 µM
- CC50 (M14; [6]): 8.2 µM
- GI50 (SK-MEL-2): 2.01 µM
- CC50 (SK-MEL-2; [6]): 7.81 µM
- EC50 [1]: 3.5 µM
- GI50 (K562): 0.56 µM
- CC50 (K562; [6]): > 100 µM
- GI50 (SK-OV-3): 5.99 µM
- CC50 (SK-OV-3; [6]): 49.9 µM
- GI50 (UACC-62): 1.41 µM
- CC50 (UACC-62; [6]): 7.04 µM
- GI50 (HCC 2998): 6.71 µM
- CC50 (HCC 2998; [6]): 53.9 µM
- GI50 (SW-620): 0.43 µM
- CC50 (SW-620; [6]): 5.14 µM
- GI50 (BT-549): 1 µM
- LC50 (BT-549): 4.96 µM
- GI50 (T47D): 1.6 µM
- CC50 (T47D; [6]): > 100 µM
- GI50 [2]: 2.91 µM
- CC50 [2, 6]: > 100 µM
- EC50 [3]: 0.9 µM
- EC50 [4]: 1.6 µM
- GI50 (PC-3): 3.79 µM
- LC50 (concentration killing half the cell population) (PC-3): 49.4 µM
- GI50 (HCT-15): 6.18 µM
- CC50 (HCT-15; [6]): 49.8 µM
- GI50 (RXF 393): 0.85 µM
- CC50 (RXF 393; [6]): 6.35 µM
- GI50 (OVCAR-8): 3.27 µM
- CC50 (OVCAR-8; [6]): 61 µM
- GI50 (OVCAR-3): 0.76 µM
- CC50 (OVCAR-3; [6]): 5.07 µM
- EC50 [5]: > 10 µM
- GI50 (MDA-MB-468): 1.06 µM
- LC50 (MDA-MB-468): 24.7 µM
- GI50 (NCI-H23): 2.66 µM
- CC50 (NCI-H23; [6]): 45.5 µM
- GI50 (RPMI-8226): 0.78 µM
- CC50 (RPMI-8226; [6]): > 100 µM
